Assay results as given in article PMC8204096 (Clinical & Translational Immunology, 2021).
Where two headings read alike, the source gives them in different places.

Key:
[1] = system: B cells in human whole blood; assay: Anti-IgD-induced B-cell activation; format: cell-based; details: read-out: IC50, B-cell activation in whole blood, stimulated cells
BTK = BTK (Mus musculus, UniProt P35991); assay: in vivo
purified human B cells = assay: Human B-cell proliferation; format: cell-based; details: 100 nM added at time of activation; TLR9 or anti-IgM/CD40L with IL-4 or IL-21
Outline: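 Healthy-donor B cells were enriched untouched and labelled with CFSE. Stimuli were CpG ODN 2006, or F(ab′)2 anti-IgM (1 µg mL−1), or anti-IgM/MEGACD40L (1 μg mL−1) with IL-4 or IL-21 (each 20 ng mL−1). Cells were cultured with or without 100 nm test compound in serum-free X-VIVO 10 for 3–5 days, then analysed by flow cytometry.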

[2] = system: mouse splenic B cells and OTII CD4+ T cells; assay: BCR-mediated antigen presentation to T cells; format: cell-based; details: read-out: IC50, BCR-mediated antigen presentation to OVA323-339-specific T cells (T-cell proliferation)
[3] = system: splenic germinal center B cells; assay: Sheep red blood cell thymus-dependent immunisation model; format: in vivo; details: mouse, 8 days BID, all doses tested
Outline: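 Mice were dosed orally BID at 10 mL kg−1 with test compound or vehicle from day 1 to day 9. On day 2 they received washed sheep red blood cells i.p. (2 × 10⁹ cells). Spleens were collected on day 9, 3 h after the last dose. Germinal centre B cells (CD3−CD19+B220+CD38lowGL7+CD95+) were enumerated by flow cytometry, with 8–20 mice per group.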

[4] = system: B220+ mouse splenic B cells; assay: Anti-IgM-induced B-cell activation; format: cell-based; details: read-out: IC50, CD69 induction on B cells
Outline: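 Splenic B cells were bead-isolated from OTII mice and pre-treated with test compound for 30 min at 37°C. They were incubated on ice with biotinylated goat F(ab′)2 anti-mouse IgM (10 μg mL−1, 15 min), then OVA-conjugated anti-biotin (10 min), with compound present throughout. They were co-cultured with dye-labelled CD4+ T cells for 72 h at 37°C. The frequency of CD69+ B220+ B cells was measured by flow cytometry.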

[5] = system: B cells in whole blood of dosed healthy individuals; assay: Phase 1; format: in vivo, human
Outline: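 Heparinised whole blood from trial participants (test compound or placebo, BID) was stimulated with 0.1 μg mL−1 dextran-conjugated anti-IgD (IA6-2) for 18–24 h at 37°C/5% CO2. Samples were stained for CD19 and CD69, RBC-lysed and fixed. CD69 on CD19+, CD27− and CD27+ B cells was standardised with MESF beads. Inhibition was calculated relative to pre-dose samples.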

[6] = system: NP-specific IgM antibody titres; assay: NP-Ficoll T cell-independent; format: in vivo; details: mouse, oral BID for 10 days
[7] = system: CD4+ and CD8+ T cells from human PBMCs; assay: Anti-CD3/anti-CD28-mediated T-cell activation counter-screen; format: cell-based; details: anti-CD3 and anti-CD28 overnight, concentrations up to 10 μM
Outline: (§1)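 Human PBMCs were pre-treated for 30 min with titrating concentrations of test compound. They were then stimulated overnight at 37°C with soluble anti-CD28 (CD28.2, 5 μg mL−1) and plate-bound anti-CD3 (HIT3a, 0.5 µg mL−1). CD69 on CD4+ and CD8+ T cells and on CD19+ B cells was measured by flow cytometry.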

[8] = system: CD19+ B cells from human PBMC; assay: Anti-IgD-induced B-cell activation; format: cell-based; details: read-out: IC50, CD69 induction on B cells
Outline: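 PBMCs from healthy donors were isolated by density gradient. They were incubated for 30 min with titrating concentrations of test compound or DMSO, then stimulated overnight at 37°C with rabbit F(ab′)2 anti-human IgD (5 μg mL−1). After Fc block and staining for 30 min on ice, the frequency of CD69+ cells among CD19+ B cells was measured by flow cytometry.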

[9] = system: CD19+ B cells from human PBMCs; assay: Antigen-independent B-cell activation by anti-CD3/anti-CD28-activated T cells; format: cell-based
Outline: as §1

[10] = system: B cells in mouse whole blood; assay: Anti-IgD-induced B-cell activation; format: cell-based; details: read-out: IC50, CD62L downregulation on B cells
[11] = system: basophils in human whole blood; assay: FcεR-mediated basophil degranulation; format: cell-based; details: read-out: IC50, anti-IgE-mediated basophil degranulation (CD63)
[12] = Homo sapiens, B-cell, read-out: average (± SD) CD69 inhibition at 24 h post-last dose
[13] = Homo sapiens, B-cell, read-out: pre-dose average CD69 inhibition in naïve B cells

Chain of BTK (P35991 whole entry): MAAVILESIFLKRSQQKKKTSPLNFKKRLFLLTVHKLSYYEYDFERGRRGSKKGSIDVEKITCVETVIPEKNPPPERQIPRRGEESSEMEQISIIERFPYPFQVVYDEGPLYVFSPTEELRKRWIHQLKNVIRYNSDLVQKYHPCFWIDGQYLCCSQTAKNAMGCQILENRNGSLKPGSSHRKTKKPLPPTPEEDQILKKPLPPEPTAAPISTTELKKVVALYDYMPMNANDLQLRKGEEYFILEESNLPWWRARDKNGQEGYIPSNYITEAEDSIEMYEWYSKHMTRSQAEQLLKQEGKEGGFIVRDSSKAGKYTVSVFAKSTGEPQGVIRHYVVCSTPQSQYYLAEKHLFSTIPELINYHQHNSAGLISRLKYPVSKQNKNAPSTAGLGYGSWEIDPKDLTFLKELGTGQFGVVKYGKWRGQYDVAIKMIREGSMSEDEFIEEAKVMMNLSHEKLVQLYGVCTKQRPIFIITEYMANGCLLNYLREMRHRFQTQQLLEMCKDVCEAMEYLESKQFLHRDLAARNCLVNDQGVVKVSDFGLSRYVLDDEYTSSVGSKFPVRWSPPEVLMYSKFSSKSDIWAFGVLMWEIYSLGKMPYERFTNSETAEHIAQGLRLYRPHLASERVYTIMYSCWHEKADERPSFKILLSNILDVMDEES

Cc1cc(-c2ccnc(Nc3cnn(C)c3)n2)ccc1CNC(=O)N1CC(OC(C)C)C1 [BIIB068]
IC50 [1]: 3500 nM

Cn1cc(Nc2nccc(-c3ccc4c(c3)CN(C3COC3)CC[C@H]4NC(=O)c3cn(C(C)(C)C)nn3)n2)cn1 [BIIB091]
IC50 (BTK): 3.1 nM
effect on B-cell proliferative responses (purified human B cells): potently blocked
IC50 [2]: 22 ± 8 nM
frequency of total splenic B cells [3]: unchanged
IC50 [4]: 16 ± 11 nM
inhibition of CD69 upregulation in naïve B cells ([5]; 50 mg BID, 1 and 2 h post-dosing): complete
inhibition at 50 mg [5, 12]: -5.8%
inhibition at 150 mg [5, 12]: 19%
inhibition at 300 mg [5, 12]: -2.8%
inhibition at 150 mg [5, 13]: ≥ 90%
inhibition at 300 mg [5, 13]: ≥ 90%
ED50 for NP-specific IgM antibody titres [6]: 1.95 mg/kg
inhibition of CD4+ or CD8+ T-cell activation (CD69) [7]: did not inhibit
IC50 [8]: 5.4 ± 0.5 nM
inhibition of T cell-dependent, antigen-independent B-cell activation (CD69) [9]: did not inhibit
IC50 [10]: 40 ± 24 nM
IC50 [11]: 106 nM
